Reference: ChEMBL document CHEMBL3865794, “Novel securinine derivatives as topoisomerase I based antitumor agents” (Eur J Med Chem, 2016)
pIC50: −log10 of the molar value. Blank lines part the entries; values can stand above or below the molecule they belong to.

Key:
[1] = Growth inhibition of human A549 cells after 72 hrs by MTT assay; assay type: functional, cell-based
Procedure, shortened: (§1)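 Cells seeded at 5 × 10³ per well and incubated overnight in medium with 10% FBS. Medium then replaced with fresh medium containing compound at […] for 72 h. MTT (5 mg/mL stock, 20 µL per well) added for 4 h at 37 °C, formazan dissolved in DMSO, absorbance read at 570 nm. Each dose run in parallel triplicate. IC50 taken from mean absorbance versus concentration curves.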

[2] = Growth inhibition of human SH-SY5Y cells after 72 hrs by MTT assay; assay type: functional, cell-based; procedure, shortened: as §1
[3] = Growth inhibition of human HepG2 cells after 72 hrs by MTT assay; assay type: functional, cell-based; procedure, shortened: as §1
[4] = Growth inhibition of human HeLa cells after 72 hrs by MTT assay; assay type: functional, cell-based; procedure, shortened: as §1
[5] = target: T1, DNA topoisomerase 1 (Homo sapiens) (UniProt P11387); test: Inhibition of DNA topoisomerase 1 (unknown origin) assessed as reduction in relaxation of supercoiled pBR322 plasmid DNA at 100 uM incubated for 30 mins by agarose gel electrophoresis relative to control
T1 sequence (whole entry): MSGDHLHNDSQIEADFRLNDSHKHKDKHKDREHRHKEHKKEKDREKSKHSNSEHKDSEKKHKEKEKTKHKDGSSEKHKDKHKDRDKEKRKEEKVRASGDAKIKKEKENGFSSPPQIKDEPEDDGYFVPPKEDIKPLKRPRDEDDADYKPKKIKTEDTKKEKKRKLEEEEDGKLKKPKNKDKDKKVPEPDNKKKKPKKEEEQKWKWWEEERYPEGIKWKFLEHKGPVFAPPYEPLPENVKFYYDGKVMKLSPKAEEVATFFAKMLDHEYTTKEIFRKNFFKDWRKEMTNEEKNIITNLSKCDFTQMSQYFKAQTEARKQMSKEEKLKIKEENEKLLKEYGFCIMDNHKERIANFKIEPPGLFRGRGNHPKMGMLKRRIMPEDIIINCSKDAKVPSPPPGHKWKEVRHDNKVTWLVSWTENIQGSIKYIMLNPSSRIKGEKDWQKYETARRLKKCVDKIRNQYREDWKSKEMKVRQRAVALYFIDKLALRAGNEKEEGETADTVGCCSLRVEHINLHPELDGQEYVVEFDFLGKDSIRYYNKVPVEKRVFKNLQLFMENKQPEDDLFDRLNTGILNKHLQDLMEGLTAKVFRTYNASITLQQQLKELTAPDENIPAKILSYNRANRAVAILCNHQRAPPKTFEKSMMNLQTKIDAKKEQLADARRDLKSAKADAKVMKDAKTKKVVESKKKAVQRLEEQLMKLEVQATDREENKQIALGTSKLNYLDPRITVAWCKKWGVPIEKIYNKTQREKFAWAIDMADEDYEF
Procedure, shortened: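 Supercoiled pBR322 DNA incubated with Topo I in the presence or absence of compound for 30 min at 37 °C. Reaction stopped with dye solution of bromophenol blue, xylene cyanol and glycerol. Products run on 1% agarose in 1× TAE for 40 min, then EB-stained and UV-imaged. Inhibition rate derived from gel gray-scale analysis relative to control. Camptothecin served as positive control.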

[6] = target: T1, DNA topoisomerase 1 (Homo sapiens); test: Inhibition of DNA topoisomerase 1 (unknown origin) assessed as reduction in topoisomerase 1-DNA complex formation preincubated for 20 mins followed by supercoiled pBR322 plasmid DNA addition measured after 3 mins by electrophoretic mobility shift assay

SMILES: N#Cc1ccc(C(O)C2=C3C=C[C@@H]4C[C@@]3(OC2=O)[C@H]2CCCCN42)cc1 (stereo in doubt; 4a-5)
pIC50 ([1]; Homo sapiens, A549, 72 h): 5.21
pIC50 ([2]; Homo sapiens, SH-SY5Y, 72 h): 4.72
pIC50 ([3]; Homo sapiens, HepG2, 72 h): 4.85
pIC50 ([4]; Homo sapiens, HeLa, 72 h): 4.89

SMILES: O=C1O[C@@]23C[C@@H](C=CC2=C1C(O)c1ccc(Br)cc1)N1CCCC[C@@H]13 (stereo in doubt; 4a-4-b)
pIC50 ([1]; a549): 5.20
pIC50 ([2]; sh-sy5y): 4.65
pIC50 ([3]; hepg2): 4.85

SMILES: O=C1O[C@@]23C[C@@H](C=CC2=C1C(O)c1cccc(F)c1)N1CCCC[C@@H]13 (stereo partly specified)
pIC50 ([1]; Homo sapiens, A549, 72 h): 5.10
inhibition [5]: 34.9%
pIC50 ([2]; Homo sapiens, SH-SY5Y, 72 h): 4.57
pIC50 ([3]; Homo sapiens, HepG2, 72 h): 4.79
pIC50 ([4]; Homo sapiens, HeLa, 72 h): 4.78

SMILES: O=C1O[C@@]23C[C@@H](C=CC2=C1C(O)c1ccc(Cl)cc1)N1CCCC[C@@H]13 (stereo in doubt; 4a-3-b)
pIC50 ([1]; a549): 5.21
pIC50 ([2]; sh-sy5y): 4.70
pIC50 ([4]; hela): 4.90

SMILES: O=C1O[C@@]23C[C@@H](C=CC2=C1[C@@H](O)c1ccc([N+](=O)[O-])cc1)N1CCCC[C@@H]13
pIC50 ([1]; Homo sapiens, A549, 72 h): 5.70
pIC50 ([2]; Homo sapiens, SH-SY5Y, 72 h): 5.07
pIC50 ([3]; Homo sapiens, HepG2, 72 h): 5.40
pIC50 ([4]; Homo sapiens, HeLa, 72 h): 5.10
inhibition [6]: Dose-dependent effect

SMILES: O=C1O[C@@]23C[C@@H](C=CC2=C1C(O)c1ccc(Cl)cc1)N1CCCC[C@@H]13 (stereo in doubt; 4a-3)
pIC50 ([1]; Homo sapiens, A549, 72 h): 5.21
pIC50 ([2]; Homo sapiens, SH-SY5Y, 72 h): 4.70
pIC50 ([3]; Homo sapiens, HepG2, 72 h): 4.88
pIC50 ([4]; Homo sapiens, HeLa, 72 h): 4.89

SMILES: O=C1O[C@@]23C[C@@H](C=CC2=C1C(O)c1ccc(C(F)(F)F)cc1)N1CCCC[C@@H]13 (stereo in doubt; 4a-6-b)
pIC50 ([1]; a549): 5.52
pIC50 ([2]; sh-sy5y): 5.06
pIC50 ([3]; hepg2): 5.59
pIC50 ([4]; hela): 5.04

SMILES: O=C1O[C@@]23C[C@@H](C=CC2=C1C(O)c1ccc(Br)cc1)N1CCCC[C@@H]13 (stereo in doubt; 4a-4-a)
pIC50 ([1]; a549): 5.20
pIC50 ([2]; sh-sy5y): 4.65
pIC50 ([4]; hela): 4.89

SMILES: O=C1O[C@@]23C[C@@H](C=CC2=C1C(O)c1ccc(Cl)cc1)N1CCCC[C@@H]13 (stereo in doubt; 4a-3-a)
pIC50 ([1]; a549): 5.21
pIC50 ([2]; sh-sy5y): 4.70
pIC50 ([3]; hepg2): 4.88
pIC50 ([4]; hela): 4.90

SMILES: O=C1O[C@@]23C[C@@H](C=CC2=C1C(O)c1ccc(F)cc1)N1CCCC[C@@H]13 (stereo in doubt; 4a-2-a)
pIC50 ([1]; a549): 5.31
pIC50 ([2]; sh-sy5y): 4.72
pIC50 ([3]; hepg2): 5.00
pIC50 ([4]; hela): 4.89

SMILES: Cc1ccc(C(O)C2=C3C=C[C@@H]4C[C@@]3(OC2=O)[C@H]2CCCCN42)cc1 (stereo partly specified)
pIC50 ([1]; Homo sapiens, A549, 72 h): 5.06
inhibition [5]: 27.1%
pIC50 ([2]; Homo sapiens, SH-SY5Y, 72 h): 4.82
pIC50 ([3]; Homo sapiens, HepG2, 72 h): 5.15
pIC50 ([4]; Homo sapiens, HeLa, 72 h): 5.04

Further lines, with some results ahead:

inhibition [5]: 37.4%
SMILES: O=C1O[C@@]23C[C@@H](C=CC2=C1C(O)c1ccc(F)cc1F)N1CCCC[C@@H]13 (stereo partly specified)
pIC50 ([1]; Homo sapiens, A549, 72 h): 5.29
pIC50 ([2]; Homo sapiens, SH-SY5Y, 72 h): 4.66
pIC50 ([3]; Homo sapiens, HepG2, 72 h): 4.87
pIC50 ([4]; Homo sapiens, HeLa, 72 h): 4.83

inhibition [5]: 40.6%
SMILES: O=C1O[C@@]23C[C@@H](C=CC2=C1C(O)c1ccccc1[N+](=O)[O-])N1CCCC[C@@H]13 (stereo partly specified)
pIC50 ([1]; Homo sapiens, A549, 72 h): 5.41
pIC50 ([2]; Homo sapiens, SH-SY5Y, 72 h): 5.06
pIC50 ([3]; Homo sapiens, HepG2, 72 h): 5.17
pIC50 ([4]; Homo sapiens, HeLa, 72 h): 5.09

inhibition [5]: 47.1%
SMILES: O=C1O[C@@]23C[C@@H](C=CC2=C1C(O)c1ccc(Br)cc1)N1CCCC[C@@H]13 (stereo in doubt; 4a-4)

inhibition [5]: 34.7%
SMILES: O=C1O[C@@]23C[C@@H](C=CC2=C1C(O)c1cccc(Br)c1)N1CCCC[C@@H]13 (stereo partly specified)
pIC50 ([1]; Homo sapiens, A549, 72 h): 5.05
pIC50 ([2]; Homo sapiens, SH-SY5Y, 72 h): 4.70
pIC50 ([3]; Homo sapiens, HepG2, 72 h): 4.82
pIC50 ([4]; Homo sapiens, HeLa, 72 h): 4.72

inhibition [5]: 53.6%
SMILES: O=C1O[C@@]23C[C@@H](C=CC2=C1C(O)c1ccc(C(F)(F)F)cc1)N1CCCC[C@@H]13 (stereo in doubt; 4a-6)

inhibition [5]: 39.2%
SMILES: O=C1O[C@@]23C[C@@H](C=CC2=C1C(O)c1ccccc1Br)N1CCCC[C@@H]13 (stereo partly specified)
pIC50 ([1]; Homo sapiens, A549, 72 h): 5.15
pIC50 ([2]; Homo sapiens, SH-SY5Y, 72 h): 4.64
pIC50 ([3]; Homo sapiens, HepG2, 72 h): 4.90
pIC50 ([4]; Homo sapiens, HeLa, 72 h): 4.90

inhibition [5]: 43.1%
SMILES: O=C1O[C@@]23C[C@@H](C=CC2=C1C(O)c1ccc([N+](=O)[O-])cc1[N+](=O)[O-])N1CCCC[C@@H]13 (stereo partly specified)
pIC50 ([1]; Homo sapiens, A549, 72 h): 4.94
pIC50 ([2]; Homo sapiens, SH-SY5Y, 72 h): 5.06
pIC50 ([3]; Homo sapiens, HepG2, 72 h): 5.22
pIC50 ([4]; Homo sapiens, HeLa, 72 h): 5.15
